Laboratory results as given in ChEMBL document CHEMBL2375290, “Nonclassical antifolates, part 3: synthesis, biological evaluation and molecular modeling study of some new 2-heteroarylthio-quinazolin-4-ones” (Eur J Med Chem, 2013).
In brackets after ≈: the same amount, converted by molar mass.

Tests used:
T47D = experiment: Cytotoxicity against human T47D cells at 10 uM after 48 hrs by coulter counter analysis; format: functional; conditions: read-out: GI
Hs-578T = experiment: Cytotoxicity against human Hs578T cells at 10 uM after 48 hrs by coulter counter analysis; format: functional; conditions: read-out: GI
MCF7 = experiment: Cytotoxicity against human MCF7 cells at 10 uM after 48 hrs by coulter counter analysis; format: functional; conditions: MCF7, 48 h, read-out: GI
MDA-MB-231 = experiment: Cytotoxicity against human MDA-MB-231 cells at 10 uM after 48 hrs by coulter counter analysis; format: functional; conditions: MDA-MB-231, 48 h, read-out: GI
PC-3 = experiment: Cytotoxicity against human PC3 cells at 10 uM after 48 hrs by coulter counter analysis; format: functional; conditions: PC-3, 48 h, read-out: GI
UO-31 = experiment: Cytotoxicity against human UO31 cells at 10 uM after 48 hrs by coulter counter analysis; format: functional; conditions: UO-31, 48 h, read-out: GI
RXF 393 = experiment: Cytotoxicity against human RXF393 cells at 10 uM after 48 hrs by coulter counter analysis; format: functional; conditions: RXF 393, 48 h, read-out: GI
SN12C = experiment: Cytotoxicity against human SN12C cells at 10 uM after 48 hrs by coulter counter analysis; format: functional; conditions: read-out: GI
A498 = experiment: Cytotoxicity against human A498 cells at 10 uM after 48 hrs by coulter counter analysis; format: functional; conditions: A498, 48 h, read-out: GI
CAKI-1 = experiment: Cytotoxicity against human Caki1 cells at 10 uM after 48 hrs by coulter counter analysis; format: functional; conditions: CAKI-1, 48 h, read-out: GI
[1] = Cytotoxicity against human NCI-ADR-RES cells at 10 uM after 48 hrs by coulter counter analysis; format: functional; conditions: read-out: GI
OVCAR-4 = experiment: Cytotoxicity against human OVCAR4 cells at 10 uM after 48 hrs by coulter counter analysis; format: functional; conditions: OVCAR-4, 48 h, read-out: GI
UACC-62 = experiment: Cytotoxicity against human UACC62 cells at 10 uM after 48 hrs by coulter counter analysis; format: functional; conditions: UACC-62, 48 h, read-out: GI
IGROV-1 = experiment: Cytotoxicity against human IGROV1 cells at 10 uM after 48 hrs by coulter counter analysis; format: functional; conditions: IGROV-1, 48 h, read-out: GI
SK-MEL-5 = experiment: Cytotoxicity against human SK-MEL-5 cells at 10 uM after 48 hrs by coulter counter analysis; format: functional; conditions: SK-MEL-5, 48 h, read-out: GI
Malme-3M = experiment: Cytotoxicity against human MALME-3M cells at 10 uM after 48 hrs by coulter counter analysis; format: functional; conditions: read-out: GI
MDA-MB-435 = experiment: Cytotoxicity against human MDA-MB-435 cells at 10 uM after 48 hrs by coulter counter analysis; format: functional; conditions: MDA-MB-435, 48 h, read-out: GI
SNB-75 = experiment: Cytotoxicity against human SNB75 cells at 10 uM after 48 hrs by coulter counter analysis; format: functional; conditions: SNB-75, 48 h, read-out: GI
LOX IMVI = experiment: Cytotoxicity against human LOXIMVI cells at 10 uM after 48 hrs by coulter counter analysis; format: functional; conditions: read-out: GI
SNB-19 = experiment: Cytotoxicity against human SNB19 cells at 10 uM after 48 hrs by coulter counter analysis; format: functional; conditions: SNB-19, 48 h, read-out: GI
NCI-H522 = experiment: Cytotoxicity against human NCI-H522 cells at 10 uM after 48 hrs by coulter counter analysis; format: functional; conditions: NCI-H522, 48 h, read-out: GI
SF-295 = experiment: Cytotoxicity against human SF295 cells at 10 uM after 48 hrs by coulter counter analysis; format: functional; conditions: SF-295, 48 h, read-out: GI
NCI-H23 = experiment: Cytotoxicity against human NCI-H23 cells at 10 uM after 48 hrs by coulter counter analysis; format: functional; conditions: NCI-H23, 48 h, read-out: GI
[2] = Cytotoxicity against human EKVX cells at 10 uM after 48 hrs by coulter counter analysis; format: functional; conditions: read-out: GI
NCI-H226 = experiment: Cytotoxicity against human NCI-H226 cells at 10 uM after 48 hrs by coulter counter analysis; format: functional; conditions: NCI-H226, 48 h, read-out: GI
A549 = experiment: Cytotoxicity against human A549/ATCC cells at 10 uM after 48 hrs by coulter counter analysis; format: functional; conditions: A549, 48 h, read-out: GI
RPMI-8226 = experiment: Cytotoxicity against human RPMI8226 cells at 10 uM after 48 hrs by coulter counter analysis; format: functional; conditions: RPMI-8226, 48 h, read-out: GI
SR = experiment: Cytotoxicity against human SR cells at 10 uM after 48 hrs by coulter counter analysis; format: functional; conditions: read-out: GI
MOLT-4 = experiment: Cytotoxicity against human MOLT4 cells at 10 uM after 48 hrs by coulter counter analysis; format: functional; conditions: MOLT-4, 48 h, read-out: GI
CCRF-CEM = experiment: Cytotoxicity against human CCRF-CEM cells at 10 uM after 48 hrs by coulter counter analysis; format: functional; conditions: read-out: GI
HL-60(TB) = experiment: Cytotoxicity against human HL-60(TB) cells at 10 uM after 48 hrs by coulter counter analysis; format: functional; conditions: HL-60, 48 h, read-out: GI
Escherichia coli [3] = experiment: Antimicrobial activity against Escherichia coli after 24 hrs by micro-dilution susceptibility method
Micrococcus luteus [4] = experiment: Antimicrobial activity against Micrococcus luteus after 24 hrs by micro-dilution susceptibility method; format: functional
Summary of the method: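 MIC by broth microdilution in Müller-Hinton broth against M. luteus IFO 3232, the same strain used in the disc-diffusion primary screen.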

Bacillus subtilis [5] = experiment: Antimicrobial activity against Bacillus subtilis after 24 hrs by micro-dilution susceptibility method; format: functional
Summary of the method: (§1)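 Broth microdilution in Müller-Hinton broth against S. aureus IFO 3060, B. subtilis IFO 3007, E. coli IFO 3301 and P. aeruginosa IFO 3448. These are the same standard strains used in the disc-diffusion primary screen. Compounds were solubilized in DMSO. MIC recorded as the minimal inhibitory concentration.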

Staphylococcus aureus [6] = experiment: Antimicrobial activity against Staphylococcus aureus after 24 hrs by micro-dilution susceptibility method; format: functional; summary of the method: as §1
Pseudomonas aeruginosa = experiment: Antimicrobial activity against Pseudomonas aeruginosa at 200 ug after 24 hrs by agar disc diffusion method; format: functional; conditions: read-out: DIZ
Escherichia coli [7] = experiment: Antimicrobial activity against Escherichia coli at 200 ug after 24 hrs by agar disc diffusion method; format: functional; conditions: read-out: DIZ
Micrococcus luteus [8] = experiment: Antimicrobial activity against Micrococcus luteus at 200 ug after 24 hrs by agar disc diffusion method; format: functional; conditions: read-out: DIZ
Bacillus subtilis [9] = experiment: Antimicrobial activity against Bacillus subtilis at 200 ug after 24 hrs by agar disc diffusion method; format: functional; conditions: read-out: DIZ
Dihydrofolate reductase = molecular target: T1, Dihydrofolate reductase (Bos taurus, UniProt P00376); experiment: Inhibition of bovine DHFR after 2 mins by spectrophotometry
T1 sequence (P00376 whole entry): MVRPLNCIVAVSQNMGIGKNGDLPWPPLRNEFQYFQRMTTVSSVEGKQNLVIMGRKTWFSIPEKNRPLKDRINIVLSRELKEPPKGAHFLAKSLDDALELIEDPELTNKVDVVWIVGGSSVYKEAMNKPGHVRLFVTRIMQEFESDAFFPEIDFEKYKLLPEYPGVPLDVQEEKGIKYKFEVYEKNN

Staphylococcus aureus [10] = experiment: Antimicrobial activity against Staphylococcus aureus at 200 ug after 24 hrs by agar disc diffusion method; format: functional; conditions: read-out: DIZ

COc1cc2nc(Sc3cnc(N)s3)n(-c3ccccc3)c(=O)c2cc1OC
inhibition of growth at 10 µM (T47D): < 10%
inhibition of growth at 10 µM (Hs-578T): < 10%
inhibition of growth at 10 µM (MCF7): < 10%
inhibition of growth at 10 µM (MDA-MB-231): 18.6%
inhibition of growth at 10 µM (PC-3): 12%
inhibition of growth at 10 µM (UO-31): 22.2%
inhibition of growth at 10 µM (RXF 393): < 10%
inhibition of growth at 10 µM (SN12C): < 10%
inhibition of growth at 10 µM (A498): < 10%
inhibition of growth at 10 µM (CAKI-1): 17.8%
inhibition of growth at 10 µM [1]: < 10%
inhibition of growth at 10 µM (OVCAR-4): < 10%
inhibition of growth at 10 µM (UACC-62): < 10%
inhibition of growth at 10 µM (IGROV-1): 13%
inhibition of growth at 10 µM (SK-MEL-5): < 10%
inhibition of growth at 10 µM (Malme-3M): < 10%
inhibition of growth at 10 µM (MDA-MB-435): < 10%
inhibition of growth at 10 µM (SNB-75): < 10%
inhibition of growth at 10 µM (LOX IMVI): < 10%
inhibition of growth at 10 µM (SNB-19): < 10%
inhibition of growth at 10 µM (NCI-H522): < 10%
inhibition of growth at 10 µM (SF-295): < 10%
inhibition of growth at 10 µM (NCI-H23): < 10%
inhibition of growth at 10 µM [2]: 12.7%
inhibition of growth at 10 µM (NCI-H226): < 10%
inhibition of growth at 10 µM (A549): < 10%
inhibition of growth at 10 µM (RPMI-8226): 12.5%
inhibition of growth at 10 µM (SR): 14.8%
inhibition of growth at 10 µM (MOLT-4): < 10%
inhibition of growth at 10 µM (CCRF-CEM): < 10%
inhibition of growth at 10 µM (HL-60(TB)): < 10%
MIC (Escherichia coli [3]): 4 µg/mL (≈ 9.7 µM)
MIC (Micrococcus luteus [4]): 4 µg/mL (≈ 9.7 µM)
MIC (Bacillus subtilis [5]): 4 µg/mL (≈ 9.7 µM)
MIC (Staphylococcus aureus [6]): 8 µg/mL (≈ 19.4 µM)
zone of inhibition at 200 µg/disc (Pseudomonas aeruginosa): 14 mm
zone of inhibition at 200 µg/disc (Escherichia coli [7]): 18 mm
zone of inhibition at 200 µg/disc (Micrococcus luteus [8]): 16 mm
zone of inhibition at 200 µg/disc (Bacillus subtilis [9]): 20 mm
IC50 (Dihydrofolate reductase): 0.5 µM
zone of inhibition at 200 µg/disc (Staphylococcus aureus [10]): 18 mm

COc1cc2nc(Sc3ncccc3C(=O)O)n(-c3ccccc3)c(=O)c2cc1OC
inhibition of growth at 10 µM (T47D): < 10%
inhibition of growth at 10 µM (Hs-578T): < 10%
inhibition of growth at 10 µM (MCF7): < 10%
inhibition of growth at 10 µM (MDA-MB-231): < 10%
inhibition of growth at 10 µM (PC-3): < 10%
inhibition of growth at 10 µM (UO-31): 12%
inhibition of growth at 10 µM (RXF 393): < 10%
inhibition of growth at 10 µM (SN12C): < 10%
inhibition of growth at 10 µM (A498): < 10%
inhibition of growth at 10 µM (CAKI-1): 17.7%
inhibition of growth at 10 µM [1]: < 10%
inhibition of growth at 10 µM (OVCAR-4): < 10%
inhibition of growth at 10 µM (UACC-62): < 10%
inhibition of growth at 10 µM (IGROV-1): < 10%
inhibition of growth at 10 µM (SK-MEL-5): < 10%
inhibition of growth at 10 µM (Malme-3M): < 10%
inhibition of growth at 10 µM (MDA-MB-435): < 10%
inhibition of growth at 10 µM (SNB-75): < 10%
inhibition of growth at 10 µM (LOX IMVI): < 10%
inhibition of growth at 10 µM (SNB-19): < 10%
inhibition of growth at 10 µM (NCI-H522): 11.4%
inhibition of growth at 10 µM (SF-295): < 10%
inhibition of growth at 10 µM (NCI-H23): < 10%
inhibition of growth at 10 µM [2]: < 10%
inhibition of growth at 10 µM (NCI-H226): 12%
inhibition of growth at 10 µM (A549): < 10%
inhibition of growth at 10 µM (RPMI-8226): < 10%
inhibition of growth at 10 µM (SR): < 10%
inhibition of growth at 10 µM (MOLT-4): < 10%
inhibition of growth at 10 µM (CCRF-CEM): < 10%
inhibition of growth at 10 µM (HL-60(TB)): < 10%
MIC (Escherichia coli [3]): 2 µg/mL (≈ 4.59 µM)
MIC (Bacillus subtilis [5]): 4 µg/mL (≈ 9.19 µM)
MIC (Staphylococcus aureus [6]): 4 µg/mL (≈ 9.19 µM)
zone of inhibition at 200 µg/disc (Pseudomonas aeruginosa): 8 mm
zone of inhibition at 200 µg/disc (Escherichia coli [7]): 22 mm
zone of inhibition at 200 µg/disc (Micrococcus luteus [8]): 15 mm
zone of inhibition at 200 µg/disc (Bacillus subtilis [9]): 22 mm
IC50 (Dihydrofolate reductase): 7 µM
zone of inhibition at 200 µg/disc (Staphylococcus aureus [10]): 20 mm
